Calls of active or inactive are those of the source. The calls are words filed in the database; no cut-off is given here.
Tests used:
[1] = Metabolic stability in human liver microsomes assessed as intrinsic clearance measured for 60 mins; assay type: ADME, Microsome; settings: read-out: CLH
How it was run: (§1)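 Stability of the probe tested by incubation with human liver microsomes. Intrinsic clearance expressed per mg microsomal protein; half-life derived from the clearance.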

5'-nucleotidase [2] = target: T1, 5'-nucleotidase (Rattus norvegicus, UniProt P21588); assay: Inhibition of recombinant rat CD73 expressed in Sf9 cells using [2,8-3H]-AMP as substrate incubated for 25 mins by scintillation counting method
T1 sequence (P21588 whole entry): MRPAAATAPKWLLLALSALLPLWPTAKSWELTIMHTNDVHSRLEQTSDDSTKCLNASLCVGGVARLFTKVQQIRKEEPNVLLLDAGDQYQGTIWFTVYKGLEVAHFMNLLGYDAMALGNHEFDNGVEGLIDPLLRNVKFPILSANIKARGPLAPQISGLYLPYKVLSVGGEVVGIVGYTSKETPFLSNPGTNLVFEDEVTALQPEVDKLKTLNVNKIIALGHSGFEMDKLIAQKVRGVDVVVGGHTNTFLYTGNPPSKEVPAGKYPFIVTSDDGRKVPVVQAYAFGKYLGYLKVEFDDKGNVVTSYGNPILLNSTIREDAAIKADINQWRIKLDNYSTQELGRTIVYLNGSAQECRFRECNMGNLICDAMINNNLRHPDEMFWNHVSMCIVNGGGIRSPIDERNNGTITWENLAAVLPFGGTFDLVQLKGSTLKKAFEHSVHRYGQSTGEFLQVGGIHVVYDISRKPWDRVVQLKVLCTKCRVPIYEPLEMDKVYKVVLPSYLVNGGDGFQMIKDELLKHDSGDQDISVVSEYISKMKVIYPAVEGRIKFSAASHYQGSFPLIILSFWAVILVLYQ
How it was run: (§2)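 Radiometric CD73 assay using [3H]AMP substrate. Enzyme sources: human and rat recombinant soluble CD73 from Sf9 insect cells, or membrane preparations of MDA-MB-231 cells with native CD73. After incubation, unreacted [3H]AMP precipitated with lanthanum chloride and removed by filtration. [3H]adenosine in filtrate quantified by liquid scintillation counting. Full concentration-inhibition curves; Ki from IC50 via Cheng–Prusoff. Means ± SEM of 3 separate experiments.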

[3] = Selectivity index, ratio of Ki for rat C-terminal His-tagged CD73 expressed in Sf9 cells to Ki for recombinant human C-terminal His-tagged CD73 (27 to 549 residues) expressed in Sf9 cells
How it was run: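 Ki values were measured in a radiometric assay with [3H]AMP substrate against rat and human recombinant soluble CD73 expressed in Sf9 insect cells. Residual [3H]AMP was precipitated with lanthanum chloride and removed by filtration, and [3H]adenosine was quantified by liquid scintillation counting. Ki came from full-curve IC50 via Cheng–Prusoff, 3 separate experiments. The ratio is rat Ki over human Ki.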

A549 = assay: Cytotoxicity against human A549 cells assessed as reduction in cell growth at 1000 nM incubated for 48 hrs by CCK8 assay; assay type: cell-based; settings: a549, 48 h, 1 µM
5'-nucleotidase [4] = target: T2, 5'-nucleotidase (Homo sapiens, UniProt P21589); assay: Inhibition of CD73 in human MDA-MB-231 cells using [2,8-3H]-AMP as substrate incubated for 25 mins by scintillation counting method; assay type: cell-based; how it was run: as §2
[5] = target: T3, Ectonucleoside triphosphate diphosphohydrolase 8 (Homo sapiens) (UniProt Q5MY95); assay: Inhibition of human NTPDase 8 expressed in […] cells using ATP as substrate at 50 uM incubated for 5 mins followed by substrate addition and measured after 30 mins by capillary electrophoresis method; assay type: cell-based
T3 sequence (whole entry): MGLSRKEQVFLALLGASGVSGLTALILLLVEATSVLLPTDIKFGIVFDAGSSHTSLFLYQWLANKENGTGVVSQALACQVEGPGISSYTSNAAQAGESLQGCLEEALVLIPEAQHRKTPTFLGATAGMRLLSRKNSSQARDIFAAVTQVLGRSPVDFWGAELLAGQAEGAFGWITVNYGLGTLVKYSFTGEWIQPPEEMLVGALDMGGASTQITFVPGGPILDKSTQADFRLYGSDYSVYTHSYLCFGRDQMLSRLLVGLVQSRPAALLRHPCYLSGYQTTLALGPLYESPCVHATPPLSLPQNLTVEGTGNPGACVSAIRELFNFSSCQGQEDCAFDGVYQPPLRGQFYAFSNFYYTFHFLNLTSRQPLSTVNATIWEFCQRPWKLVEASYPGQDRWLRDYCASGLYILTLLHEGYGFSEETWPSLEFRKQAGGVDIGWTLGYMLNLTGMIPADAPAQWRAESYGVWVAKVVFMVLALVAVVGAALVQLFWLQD

[6] = target: T4, Ectonucleoside triphosphate diphosphohydrolase 3 (Homo sapiens) (UniProt O75355); assay: Inhibition of human NTPDase 3 expressed in […] cells using ATP as substrate at 50 uM incubated for 5 mins followed by substrate addition and measured after 30 mins by capillary electrophoresis method; assay type: cell-based
T4 sequence (whole entry): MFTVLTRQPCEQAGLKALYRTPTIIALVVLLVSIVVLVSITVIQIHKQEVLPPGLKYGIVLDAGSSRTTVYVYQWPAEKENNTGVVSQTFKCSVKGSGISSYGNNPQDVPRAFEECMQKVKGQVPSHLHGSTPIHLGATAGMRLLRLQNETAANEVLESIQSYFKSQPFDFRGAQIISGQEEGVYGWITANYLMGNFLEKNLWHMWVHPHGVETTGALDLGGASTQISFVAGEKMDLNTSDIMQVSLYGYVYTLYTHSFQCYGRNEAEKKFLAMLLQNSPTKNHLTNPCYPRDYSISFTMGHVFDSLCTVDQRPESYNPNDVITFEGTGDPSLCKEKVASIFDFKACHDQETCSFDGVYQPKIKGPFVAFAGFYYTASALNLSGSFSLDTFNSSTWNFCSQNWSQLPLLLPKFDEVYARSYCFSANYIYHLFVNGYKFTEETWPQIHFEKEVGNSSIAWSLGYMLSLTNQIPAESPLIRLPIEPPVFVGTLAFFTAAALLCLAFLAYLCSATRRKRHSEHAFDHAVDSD

5'-nucleotidase [7] = target: T2, 5'-nucleotidase; assay: Inhibition of recombinant human C-terminal His-tagged CD73 (27 to 549 residues) expressed in Sf9 cells using [2,8-3H]-AMP as substrate incubated for 25 mins by scintillation counting method; how it was run: as §2
[8] = target: T5, Ectonucleoside triphosphate diphosphohydrolase 2 (Homo sapiens) (UniProt Q9Y5L3); assay: Inhibition of human NTPDase 2 expressed in […] cells using ATP as substrate at 50 uM incubated for 5 mins followed by substrate addition and measured after 30 mins by capillary electrophoresis method; assay type: cell-based
T5 sequence (whole entry): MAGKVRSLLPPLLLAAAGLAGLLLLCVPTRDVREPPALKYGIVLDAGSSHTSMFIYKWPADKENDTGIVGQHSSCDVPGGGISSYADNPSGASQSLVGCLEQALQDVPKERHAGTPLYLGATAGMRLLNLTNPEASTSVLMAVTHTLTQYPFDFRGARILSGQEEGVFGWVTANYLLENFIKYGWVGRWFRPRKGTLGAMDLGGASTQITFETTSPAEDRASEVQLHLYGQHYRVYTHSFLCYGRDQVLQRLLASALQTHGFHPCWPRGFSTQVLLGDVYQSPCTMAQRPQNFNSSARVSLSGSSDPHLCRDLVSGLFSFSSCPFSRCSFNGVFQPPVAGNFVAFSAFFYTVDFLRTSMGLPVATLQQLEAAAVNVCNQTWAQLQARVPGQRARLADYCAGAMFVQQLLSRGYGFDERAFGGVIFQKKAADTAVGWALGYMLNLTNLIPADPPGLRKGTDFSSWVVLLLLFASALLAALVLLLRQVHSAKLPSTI

[9] = Metabolic stability in human liver microsomes assessed as half life measured for 60 mins; assay type: ADME, Microsome; how it was run: as §1
[10] = target: T6, Ectonucleoside triphosphate diphosphohydrolase 1 (Homo sapiens) (UniProt P49961); assay: Inhibition of human NTPDase 1 expressed in […] cells using ATP as substrate at 50 uM incubated for 5 mins followed by substrate addition and measured after 30 mins by capillary electrophoresis method; assay type: cell-based
T6 sequence (whole entry): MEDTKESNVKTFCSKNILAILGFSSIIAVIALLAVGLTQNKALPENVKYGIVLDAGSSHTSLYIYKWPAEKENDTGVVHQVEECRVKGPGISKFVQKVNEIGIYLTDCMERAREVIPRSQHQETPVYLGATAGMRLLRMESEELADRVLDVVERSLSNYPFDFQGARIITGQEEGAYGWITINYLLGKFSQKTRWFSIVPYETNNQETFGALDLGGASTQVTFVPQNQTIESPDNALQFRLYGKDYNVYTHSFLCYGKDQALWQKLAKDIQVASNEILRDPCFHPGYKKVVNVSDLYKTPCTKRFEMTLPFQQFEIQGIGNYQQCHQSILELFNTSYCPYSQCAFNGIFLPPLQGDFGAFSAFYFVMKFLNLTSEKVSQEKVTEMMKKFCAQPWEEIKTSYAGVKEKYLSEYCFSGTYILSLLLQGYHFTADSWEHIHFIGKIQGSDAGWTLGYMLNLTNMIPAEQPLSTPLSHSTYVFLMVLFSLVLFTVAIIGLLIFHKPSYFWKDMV

MDA-MB-231 = assay: Cytotoxicity against human MDA-MB-231 cells assessed as reduction in cell growth at 10000 nM incubated for 24 hrs by FACS analysis; assay type: cell-based; settings: mda-mb-231, 24 h, 10 µM
[11] = target: T7, 5'-nucleotidase (Mus musculus) (UniProt Q61503); assay: Inhibition of CD73 in C57BL/6 mouse retina incubated for 1 hr by microscopic analysis; assay type: tissue-based
T7 sequence (whole entry): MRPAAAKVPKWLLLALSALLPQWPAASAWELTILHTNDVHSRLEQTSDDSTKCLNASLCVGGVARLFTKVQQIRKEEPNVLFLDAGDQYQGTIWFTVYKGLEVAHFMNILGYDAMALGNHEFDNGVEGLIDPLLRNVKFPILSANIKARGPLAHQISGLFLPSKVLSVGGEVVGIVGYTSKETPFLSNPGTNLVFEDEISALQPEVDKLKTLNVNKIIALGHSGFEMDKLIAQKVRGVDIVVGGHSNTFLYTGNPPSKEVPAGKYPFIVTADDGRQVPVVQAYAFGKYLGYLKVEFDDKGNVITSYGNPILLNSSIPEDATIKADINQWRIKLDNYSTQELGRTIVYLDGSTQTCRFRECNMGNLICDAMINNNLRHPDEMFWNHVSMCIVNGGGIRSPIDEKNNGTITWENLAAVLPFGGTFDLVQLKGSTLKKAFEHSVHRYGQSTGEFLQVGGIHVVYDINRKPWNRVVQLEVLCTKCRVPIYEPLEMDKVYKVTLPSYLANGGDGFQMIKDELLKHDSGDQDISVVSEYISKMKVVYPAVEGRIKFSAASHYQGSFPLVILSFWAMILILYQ
How it was run: (§3)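 Eyeballs enucleated from wild-type and CD73 knockout mice (targeted gene disruption). Free-floating vibratome-cut eye sections costained with rabbit anti-rat CD73 and chicken anti-vimentin antibodies. Then incubated with fluorochrome-conjugated second-stage antibodies together with fluorescein-labeled inhibitor. Nuclei counterstained with DAPI; read by immunofluorescence microscopy.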

[12] = target: P2Y purinoceptor 12 (Homo sapiens) (UniProt Q9H244); assay: Effect on human P2Y12 expressed in […] cells assessed as beta arrestin recruitment at 10 uM by beta-arrestin assay; assay type: functional, cell-based; settings: CHO-K1
5'-nucleotidase [13] = target: T2, 5'-nucleotidase; assay: Inhibition of CD73 in human MDA-MB-231 cells incubated for 30 mins by anti-CD73 antibody and alexa flour 633 staining based confocal microscopy analysis; assay type: cell-based
How it was run: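 MDA-MB-231 cells grown on cover slips were stained with rabbit anti-human CD73 antibody (h5NT-1L), then incubated with Alexa Fluor 633 goat anti-rabbit IgG secondary together with the fluorescein-labelled CD73 inhibitor. Nuclei were counterstained with DAPI. Cell-surface CD73 and probe binding were imaged by confocal microscopy.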

Retina = assay: Effect on C57BL/6 mouse retina with CD73-/- deficient incubated for 1 hr by microscopic analysis; assay type: ADME, tissue-based; how it was run: as §3

T2 sequence (P21589 whole entry): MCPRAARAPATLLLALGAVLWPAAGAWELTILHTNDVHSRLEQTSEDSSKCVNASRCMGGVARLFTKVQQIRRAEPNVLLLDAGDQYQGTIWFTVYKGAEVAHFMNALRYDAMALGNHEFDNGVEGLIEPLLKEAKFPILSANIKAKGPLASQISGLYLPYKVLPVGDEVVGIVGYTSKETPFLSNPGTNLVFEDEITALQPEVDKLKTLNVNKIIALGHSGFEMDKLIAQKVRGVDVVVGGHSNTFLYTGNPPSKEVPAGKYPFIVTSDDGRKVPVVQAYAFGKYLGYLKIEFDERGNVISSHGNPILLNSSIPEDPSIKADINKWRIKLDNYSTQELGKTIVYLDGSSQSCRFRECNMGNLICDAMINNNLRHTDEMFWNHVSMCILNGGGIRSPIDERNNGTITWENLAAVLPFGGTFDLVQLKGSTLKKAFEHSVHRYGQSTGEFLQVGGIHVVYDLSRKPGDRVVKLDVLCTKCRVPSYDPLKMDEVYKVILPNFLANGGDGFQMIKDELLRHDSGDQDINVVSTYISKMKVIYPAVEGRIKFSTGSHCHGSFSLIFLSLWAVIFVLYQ
Sequence of P2Y purinoceptor 12 (Homo sapiens) (Q9H244 whole entry): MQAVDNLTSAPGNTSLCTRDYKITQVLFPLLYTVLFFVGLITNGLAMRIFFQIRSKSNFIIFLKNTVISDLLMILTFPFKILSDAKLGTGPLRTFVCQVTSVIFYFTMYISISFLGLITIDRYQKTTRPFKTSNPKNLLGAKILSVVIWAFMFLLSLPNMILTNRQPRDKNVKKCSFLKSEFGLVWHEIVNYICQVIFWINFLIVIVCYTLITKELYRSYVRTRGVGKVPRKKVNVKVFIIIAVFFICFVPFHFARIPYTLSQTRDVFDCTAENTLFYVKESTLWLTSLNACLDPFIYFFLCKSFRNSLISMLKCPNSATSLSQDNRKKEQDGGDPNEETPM

Row | microsomal CLint [1] [µL/min/mg] | Ki (5'-nucleotidase [2]) [nM] | Ki (5'-nucleotidase [4]) [nM] | inhibition [5] | inhibition [6] | Ki (5'-nucleotidase [7]) [nM] | inhibition [8] | half-life [9] [h] | inhibition [10] | inhibition [11] | Activity [12] | inhibition (5'-nucleotidase [13]) | Compound | Ratio Ki [3] | Activity (A549) | Activity (MDA-MB-231) | Activity (Retina)
1 | 12 | 26 | 4.59 | inactive | inactive | 2.98 | inactive | 1.93 | inactive | Active | inactive | Active | O=C(NCCCCCCNC(=O)c1ccc2c(c1)C1(OC2=O)c2ccc(O)cc2Oc2cc(O)ccc21)c1ccc(CNc2ncnc3c2ncn3[C@@H]2O[C@H](COP(=O)(O)CP(=O)(O)O)[C@@H](O)[C@H]2O)cc1 | 8 | Non-Toxic | Non-Toxic | Non-Toxic
2 | – | – | – | – | – | 12.6 | – | – | – | Active | – | Active | O=C(NCCOCCOCCNC(=O)c1ccc2c(c1)C1(OC2=O)c2ccc(O)cc2Oc2cc(O)ccc21)c1ccc(CNc2ncnc3c2ncn3[C@@H]2O[C@H](COP(=O)(O)CP(=O)(O)O)[C@@H](O)[C@H]2O)cc1 | – | Non-Toxic | Non-Toxic | Non-Toxic

Source: ChEMBL document CHEMBL4725476, “Fluorescent Probes for Ecto-5'-nucleotidase (CD73)” (ACS Med Chem Lett, 2020)
